Compounds with a hit are over-represented: about 12% of the library has one in this group of screens.
Diaph act CS: compounds boosting diaphorase resazurin reduction – biochemical, uHTS, resorufin fluorescence, counter-screen for diaphorase-coupled primary assays, primary screen | Diaphorase/resazurin coupled assay, 16 min; stronger effect = higher value; 1 = vehicle wells, 0 = NADH-free wells | activation factor at 20 µM | 0.005% of 190,000 active;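 active = diaphorase activity raised at least twofold by the compound at 20 µM; inactive = activation factor below 2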
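Material: bacterial diaphorase enzyme (C. kluyveri); amount: enzyme 0.07 U/mL final; reagent: NADH substrate 0.114 mM plus resazurin dye 0.1 mM, final; doses: single compound dose of 20 µM, 1% DMSO final; timing: 16 min enzyme reaction, ambient temperature; measured by: fluorescence of resorufin, 544 nm excitation, 590 nm emission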
WT yeast gro inh: growth inhibition of WT strain, primary screen, mitochondrial fusion inhibitor project, WT and mutant strains, chemical genetic. 2.1% of 190,000 active. AID 1362, 2008. mitochondrial fusion phenotypic screen. inhibition, % at 10 µM; in the data active = inhibition above about 58%; tested in S. cerevisiae
L major viab: Leishmania major promastigote growth inhibition, primary screen | Leishmania major promastigotes, resazurin fluorescence viability | 9% of 200,000 active | AID 1063, 2008 | inhibition, % at 10 µM; in the data active = inhibition above about 50%;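 note: promastigotes grown with compound for 44 hours at 28 °C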
Diaph inh CS: diaphorase inhibitors and chemical oxidizers, primary screen, counter-screen for diaphorase-coupled primary assays, biochemical, uHTS, resorufin fluorescence. diaphorase resazurin-to-resorufin fluorescence, NADH, 16 min; bacterial (C. kluyveri) enzyme, not human. inhibition, % at 20 µM. 0.69% of 190,000 active. AID 1217, 2008;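 active = primary screen inhibition at 20 µM above a set limit, cut at about 50% in these data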;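 note: plate controls were DMSO with full reaction for no effect and wells lacking NADH for full effect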
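Test system: Clostridium kluyveri diaphorase enzyme / Quantity: diaphorase at 0.14 U/mL in enzyme working solution / Incubation: 16-min room-temperature incubation before reading / Benchmarks: NADH-free wells as positive control, DMSO-only neutral wells / Signal: resorufin fluorescence 544/590 nm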
ROMK mod: ROMK potassium channel modulators, primary screen, cell-based, thallium flux, MLSMR library; ATP-sensitive inward rectifier potassium channel 1 (Homo sapiens), P48048; Tet-inducible ROMK, thallium flux fluorescence; actives lie on both sides; B-score at 10 µM; 2% of 130,000 active; AID 1918, 2009;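 active = signal ratio slope over the read window, or its plate-corrected B-score, at least 3 SD from the plate mean, either direction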;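 note: B-score of the F/F0 ratio slope over 7 to 12 s after thallium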
Target sequence (P48048 whole entry, looked up): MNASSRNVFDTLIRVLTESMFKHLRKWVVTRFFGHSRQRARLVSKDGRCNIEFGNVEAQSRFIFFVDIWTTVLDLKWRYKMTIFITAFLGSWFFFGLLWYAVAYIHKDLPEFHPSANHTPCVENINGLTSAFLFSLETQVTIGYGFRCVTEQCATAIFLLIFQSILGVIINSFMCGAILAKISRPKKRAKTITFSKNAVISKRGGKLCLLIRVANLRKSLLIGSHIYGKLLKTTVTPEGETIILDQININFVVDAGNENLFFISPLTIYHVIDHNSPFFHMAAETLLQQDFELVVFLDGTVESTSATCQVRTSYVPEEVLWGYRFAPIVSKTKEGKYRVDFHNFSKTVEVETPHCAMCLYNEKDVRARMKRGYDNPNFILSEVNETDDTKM
Cl transport mod: KCC2 cotransporter modulators, thallium flux, primary screen, cell-based, HEK293 KCC2, FluoZin-2 fluorescence, MLSMR | Solute carrier family 12 member 5 (Homo sapiens), Q9H2X9 | KCC2 cells, thallium flux FluoZin-2 fluorescence | B-score of Tl+ flux slope (higher = more flux/activation; lower = inhibition) at 10 µM | 2.2% of 190,000 active | AID 1456, 2008;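 active = thallium flux slope and its plate-corrected score both differing from the plate sample mean at a set confidence after two filtering rounds, in either direction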;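 note: slope of fluorescence scaled to starting intensity during 10 to 20 s after thallium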
Lmaj promast 1uM: Leishmania major promastigote growth inhibition, confirmation, 1 µM repeat of primary hits | L. major promastigote growth, resazurin fluorescence, 48 h | 13% of 1,100 active | shares compounds with L major viab | inhibition, % at 1 µM;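 active = inhibition above about 50% in both repeat tests, limit read from the data; inconclusive = one repeat under the set limit, the other over it; inactive = both repeats under the set limit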
Numbers without * were called inactive; ? = inconclusive; . = not tested or not shown.

SMILES	Diaph act CS	WT yeast gro inh	L major viab	Diaph inh CS	ROMK mod	Cl transport mod	Lmaj promast 1uM
C/C(=N\OCC(=O)NCC(F)(F)F)c1cc2ccccc2o1	0.9	-3	56*	6	0.27	0.041	-2
O=C(CCc1ccccc1)Nc1nnc(-c2ccccn2)o1	1	1	62*	1	.	0.18	34
CC1(C)Cc2ccccc2-c2nnc(-c3ccc4ccccc4n3)n21	1.1	5	62*	-13	.	-0.34	57*
O=C(Nc1cccc(Cl)c1)Nc1nnc(CSCCOc2ccc(Cl)cc2)s1	1.1	-2	9	-7	0.43	0.32	.
Cc1ccc(-c2cn(-c3ccccc3)c3[n+]2CCCS3)cc1	1.1	14	100*	-5	0.81	0.17	46
CC1=NN(/C(=N\c2nnc(C)s2)Nc2ccc(C(C)(C)C)cc2)[C@H](c2ccc(C)cc2)S1	0.8	80*	64*	22	.	-0.36	29
CC(C)(C)c1ccc(C(=O)NCCCN2CCN(CCCNC(=O)c3ccc(C(C)(C)C)cc3)CC2)cc1	1.1	25	100*	-14	-1.2	-0.98	-8
Cc1ccc(S(=O)(=O)NC2c3cccc4cccc(c34)C2Sc2n[nH]c(N)n2)cc1 (centres undefined)	0.8	15	-1	24	.	0.29	.
COc1ccc(-c2csc(/C=C/c3ccc4c(c3)OCO4)n2)cc1OC	1	-27	-7	1	.	0.96	.
N=C(N=C(N)N)N1CCc2ccccc21	1.1	-17	-3	-9	0.066	0.57	.
Cc1cccc(NC(=S)NC2CC3CCCC(C2)N3CC(C)C)c1 (centres undefined)	1	-6	95*	-2	-1.8	-0.0036	5
CN1CCN(NS(=O)(=O)c2cccs2)CC1	0.9	-2	41	14	0.091	0	.
CC1CCCCC1NC(=O)C1CC=CCC1C(=O)O (centres undefined)	0.9	-20	55*	14	-0.39	-0.33	-16
COc1ccc(-c2csc(NC(=O)CSc3ncn[nH]3)n2)cc1OC	0.9	10	4	6	-1.4	0.46	.
CC(=O)Nc1ccc(C(=O)NNC(=O)Cc2ccccc2)cc1	0.9	-6	-3	9	0.56	0.34	.
C=CCSC(=S)NC1CCS(=O)(=O)C1 (centres undefined)	0.8	-14	93*	17	0.53	-0.082	6
COc1ccc(C(=O)Oc2c(C)occc2=O)cc1OC	0.9	14	-7	7	.	.	.
Nc1ccc2nc(-c3ccccn3)[nH]c2c1	1	8	-3	4	.	-0.023	.
O=C(CNS(=O)(=O)c1ccccc1)Nc1ccc(C(F)(F)F)cc1	1	.	-5	5	-0.0047	0.62	.
COc1cccc(/C=N/NC(=O)c2ccc(-c3ccccc3)cc2)c1O	0.9	2	100*	5	-0.27	-0.06	-18
NS(=O)(=O)c1ccc(-c2ccc(C=NC3CCS(=O)(=O)C3)o2)cc1 (centres undefined)	0.8	-5	-1	21	0.025	0.019	.
Oc1cccc(C(O)CNCc2ccc(-c3ccccc3)cc2)c1 (centres undefined)	0.9	17	91*	11	-0.78	0.1	-10
COc1cccc(CN(C)CC(=O)Nc2c(C)cccc2C(C)C)c1	0.9	-1	17	13	-0.15	-1.3	.
Cc1ccn2cc(C34CC5CC(CC(C5)C3)C4)nc2c1	0.9	22	60*	13	-1.3	0.081	21
CN(C)CCCC(C)(O)C(Cc1ccccc1)c1ccccc1 (centres undefined)	1	-2	86*	2	-0.9	.	-12
SMILES	Diaph act CS	WT yeast gro inh	L major viab	Diaph inh CS	ROMK mod	Cl transport mod	Lmaj promast 1uM
COc1ccc(NC(C)=O)cc1NC(=O)CN1CCN(C(=O)c2ccco2)CC1	0.9	-4	0	13	-0.98	.	.
OCCNc1c2ccccc2nc2c(F)c(F)c(F)c(F)c12	0.8	5	10	17	.	-1	.
COc1ccc(N(CC(=O)Nc2cccc(N(C)S(C)(=O)=O)c2)S(=O)(=O)c2ccccc2)cc1Cl	0.9	3	56*	13	0.93	-0.085	-6
Nc1ccc2nn(-c3ccccc3)nc2c1	0.4	63*	81*	60*	-0.042	-1	-22
CCOC(=O)c1sc(NC(=O)C(OC(C)=O)c2ccccc2)nc1C (centres undefined)	0.9	2	44	9	1.1	0.35	.
O=[N+]([O-])c1cc(Cl)cc(C2=NCCN2)c1	0.9	20	52*	13	.	0.49	-15
O=C(COc1ccc(NS(=O)(=O)c2ccc(F)cc2)cc1)N1CCOCC1	0.9	-10	1	6	-0.75	-0.027	.
Cc1ccc(S(=O)(=O)C(c2ccccc2)c2c(C)noc2C)cc1 (centres undefined)	0.9	13	61*	14	0.15	.	-6
CCN1/C(=C/C=C/c2oc3ccc4ccccc4c3[n+]2CC)Oc2ccc3ccccc3c21	1.2	76	100*	-25	.	.	101*
O=C(Cc1ccccc1)Nc1ccc(NC(=O)c2cccs2)cc1Cl	0.9	-11	-4	14	0.32	0.41	.
COc1ccc(N2COC3c4cccc5cccc(c45)C32)cc1 (centres undefined)	0.9	17	75*	11	-0.59	-0.85	-3
CN(C)CCNC(=O)c1ccc(CS(=O)(=O)c2c(Cl)cccc2Cl)o1	0.9	7	7	9	.	.	.
Cc1ccc(NCC(=O)N/N=C\C(Br)=C\c2ccccc2)cc1	1	10	68*	3	-0.1	0.71	2
CCOC(=O)Nc1ccc2c(c1)Nc1ccccc1S2	0.6	13	67*	41	0.47	.	-15
CCN1CCC(NC(=O)Nc2ccc(F)cc2)CC1	0.9	14	0	7	-0.65	-2	.
N/N=C(\c1ccccc1)C12CN3CN(CN(C3)C1)C2	1	-9	52*	-2	0.18	-0.1	-14
CCOC(=O)N1CCC(NS(=O)(=O)c2cc3c(cc2Cl)NC(=O)CO3)CC1	1	7	55*	-1	.	.	-8
CCn1c(=O)c(C(=O)NCc2ccc(OC)c(OC)c2)c(O)c2ccccc21	0.7	-10	84*	33	.	-0.95	-14
O=C(CO/N=C/c1ccccc1OC(F)F)N1CCc2ccccc21	1	5	-6	4	.	-0.77	.
Cc1cccc(Nc2nc(N3CCN(C)CC3)nc(N)c2[N+](=O)[O-])c1	0.9	3	96*	9	.	-0.47	-3
